Values after ≈ are worked out from the molar mass of the structure shown. Active and inactive are the calls of the source. The rule behind the calls is not given here.
How the values were obtained:
Bacillus spizizenii = assay: Antibacterial activity against Bacillus subtilis ATCC 6633 assessed as growth inhibition after 24 hrs by micro dilution method; assay type: functional; conditions: ATCC 6633, 24 h
Procedure, shortened: (§1)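 MIC determined by broth microdilution in casein soy broth (pH 7.3) at an inoculum of 10^5 CFU/mL, incubated 24 h at 37 C. Levofloxacin was the comparator and controls were run alongside. Samples were tested in quadruplicate.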

Staphylococcus aureus [1] = assay: Antibacterial activity against Staphylococcus aureus ATCC 6538p assessed as growth inhibition after 24 hrs by micro dilution method; assay type: functional; procedure, shortened: as §1
Shigella sonnei [2] = assay: Antibacterial activity against Shigella sonnei ATCC 15305 assessed as growth inhibition after 24 hrs by micro dilution method; assay type: functional; conditions: ATCC 15305, 24 h; procedure, shortened: as §1
Pseudomonas aeruginosa = assay: Antibacterial activity against Pseudomonas aeruginosa ATCC […] assessed as growth inhibition after 24 hrs by micro dilution method; assay type: functional; procedure, shortened: as §1
Escherichia coli [3] = assay: Antibacterial activity against Escherichia coli ATCC 25922 assessed as growth inhibition after 24 hrs by micro dilution method; assay type: functional; conditions: ATCC 25922, 24 h; procedure, shortened: as §1
Staphylococcus aureus [4] = assay: Antibacterial activity against Staphylococcus aureus ATCC 6538p; assay type: functional; procedure, shortened: as §1
Shigella sonnei [5] = assay: Antibacterial activity against Shigella sonnei ATCC 15305; assay type: functional
Escherichia coli [6] = assay: Antibacterial activity against Escherichia coli ATCC 25922; assay type: functional
Enterococcus sp. [7] = assay: Antibacterial activity against Enterococcus sp. ATCC 6589 assessed as growth inhibition after 24 hrs by micro dilution method; assay type: functional; conditions: ATCC 6589, 24 h; procedure, shortened: as §1
Klebsiella aerogenes = assay: Antibacterial activity against Enterobacter aerogenes ATCC 13048 assessed as growth inhibition after 24 hrs by micro dilution method; assay type: functional; conditions: ATCC 13048, 24 h; procedure, shortened: as §1
Salmonella typhimurium [8] = assay: Antibacterial activity against Salmonella typhimurium ATCC 14028 assessed as growth inhibition after 24 hrs by micro dilution method; assay type: functional, Salmonella enterica subsp. enterica serovar Typhimurium; conditions: Salmonella enterica, ATCC 14028, 24 h; procedure, shortened: as §1
Morganella morganii [9] = assay: Antibacterial activity against Morganella morganii ATCC 8019 assessed as growth inhibition after 24 hrs by micro dilution method; assay type: functional; conditions: ATCC 8019, 24 h; procedure, shortened: as §1
Enterococcus sp. [10] = assay: Antibacterial activity against Enterococcus sp. ATCC 6589; assay type: functional
Salmonella typhimurium [11] = assay: Antibacterial activity against Salmonella typhimurium ATCC 14028; assay type: functional, Salmonella enterica subsp. enterica serovar Typhimurium; procedure, shortened: as §1
Burkholderia cepacia = assay: Antibacterial activity against Burkholderia cepacia ATCC 17759; assay type: functional
Morganella morganii [12] = assay: Antibacterial activity against Morganella morganii ATCC 8019; assay type: functional
Enterococcus sp. [13] = assay: Antibacterial activity against Enterococcus sp. ATCC 6589 assessed as growth inhibition by measuring turbidity of medium measured over 10 hrs by microplate reader analysis; assay type: functional, organism-based
Procedure, shortened: (§2)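 Overnight casein soy broth cultures (37 C) were centrifuged, resuspended in fresh medium and adjusted to about 5 10^7 cells/mL (OD620 0.2). Cells were grown in microplate wells to mid-log phase, then twofold serial dilutions of the test agents in fresh medium were added. OD620 was read every 15 min at 23 C for 10 h, with 30 s shaking between reads. Runs were in quadruplicate.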

Morganella morganii [14] = assay: Antibacterial activity against Morganella morganii ATCC 8019 assessed as growth inhibition by measuring turbidity of medium measured over 10 hrs by microplate reader analysis; assay type: functional, organism-based; procedure, shortened: as §2
Enterococcus sp. [15] = assay: Antibacterial activity against Enterococcus sp. ATCC 6589 assessed as growth inhibition by measuring turbidity of medium at MIC measured over 10 hrs by microplate reader analysis; assay type: functional, organism-based; procedure, shortened: as §2
Morganella morganii [16] = assay: Antibacterial activity against Morganella morganii ATCC 8019 assessed as growth inhibition by measuring turbidity of medium at >= MIC measured over 10 hrs by microplate reader analysis; assay type: functional, organism-based; procedure, shortened: as §2
Enterococcus sp. [17] = assay: Antibacterial activity against Enterococcus sp. ATCC 6589 assessed as growth inhibition by measuring turbidity of medium at 25 to 400 ug/mL measured over 10 hrs by microplate reader analysis; assay type: functional, organism-based; procedure, shortened: as §2

MIC (Bacillus spizizenii) | MIC (Staphylococcus aureus [1]) | MIC (Shigella sonnei [2]) | MIC (Pseudomonas aeruginosa) | MIC (Escherichia coli [3]) | Compound | MLC (Staphylococcus aureus [4]) | MLC (Shigella sonnei [5]) | MLC (Escherichia coli [6]) | other results
50 µg/mL (≈ 140 µM) | 50 µg/mL (≈ 140 µM) | 50 µg/mL (≈ 140 µM) | 100 µg/mL (≈ 280 µM) | 25 µg/mL (≈ 69.9 µM) | Cc1ccc2c(c1)C(O)C(Cc1ccccc1)(Cc1ccccc1)C(=O)N2 (centres undefined) | >200 µg/mL | >200 µg/mL | >200 µg/mL | 
50 µg/mL (≈ 134 µM) | 100 µg/mL (≈ 268 µM) | 100 µg/mL (≈ 268 µM) | 100 µg/mL (≈ 268 µM) | 100 µg/mL (≈ 268 µM) | COc1ccc2c(c1)C(O)C(Cc1ccccc1)(Cc1ccccc1)C(=O)N2 (centres undefined) | >200 µg/mL | >200 µg/mL | >200 µg/mL | 
12.5 µg/mL (≈ 33.1 µM) | 25 µg/mL (≈ 66.2 µM) | 12.5 µg/mL (≈ 33.1 µM) | 50 µg/mL (≈ 132 µM) | 12.5 µg/mL (≈ 33.1 µM) | O=C1Nc2ccc(Cl)cc2C(O)C1(Cc1ccccc1)Cc1ccccc1 (centres undefined) | >200 µg/mL | >200 µg/mL | 200 µg/mL (≈ 529 µM) | 
100 µg/mL (≈ 291 µM) | 50 µg/mL (≈ 146 µM) | 50 µg/mL (≈ 146 µM) | 100 µg/mL (≈ 291 µM) | 100 µg/mL (≈ 291 µM) | O=C1Nc2ccccc2C(O)C1(Cc1ccccc1)Cc1ccccc1 (centres undefined) | >200 µg/mL | >200 µg/mL | >200 µg/mL | 
3.12 µg/mL (≈ 6.57 µM) | 6.25 µg/mL (≈ 13.2 µM) | 50 µg/mL (≈ 105 µM) | 50 µg/mL (≈ 105 µM) | 50 µg/mL (≈ 105 µM) | CCN1C(=O)C(Cc2ccc(Cl)cc2)(Cc2ccc(Cl)cc2)C(O)c2cc(Cl)ccc21 (centres undefined) | 50 µg/mL (≈ 105 µM) | 100 µg/mL (≈ 211 µM) | 100 µg/mL (≈ 211 µM) | MIC (Enterococcus sp. [7]): 6.25 µg/mL (≈ 13.2 µM); MIC (Klebsiella aerogenes): 50 µg/mL (≈ 105 µM); MIC (Salmonella typhimurium [8]): 50 µg/mL (≈ 105 µM); MIC (Morganella morganii [9]): 6.25 µg/mL (≈ 13.2 µM); MLC (Enterococcus sp. [10]): 25 µg/mL (≈ 52.7 µM); MLC (Salmonella typhimurium [11]): 100 µg/mL (≈ 211 µM); MLC (Burkholderia cepacia): 12.5 µg/mL (≈ 26.3 µM); MLC (Morganella morganii [12]): 12.5 µg/mL (≈ 26.3 µM); growth inhibition (GI) (Enterococcus sp. [13]): Dose-dependent effect; growth inhibition (GI) (Morganella morganii [14]): Dose-dependent effect
3.12 µg/mL (≈ 6.98 µM) | 3.12 µg/mL (≈ 6.98 µM) | 3.12 µg/mL (≈ 6.98 µM) | 50 µg/mL (≈ 112 µM) | 3.12 µg/mL (≈ 6.98 µM) | O=C1Nc2ccc(Cl)cc2C(O)C1(Cc1ccc(Cl)cc1)Cc1ccc(Cl)cc1 (centres undefined) | 12.5 µg/mL (≈ 28 µM) | 12.5 µg/mL (≈ 28 µM) | 50 µg/mL (≈ 112 µM) | MIC (Enterococcus sp. [7]): 6.25 µg/mL (≈ 14 µM); MIC (Klebsiella aerogenes): 50 µg/mL (≈ 112 µM); MIC (Salmonella typhimurium [8]): 50 µg/mL (≈ 112 µM); MIC (Morganella morganii [9]): 6.25 µg/mL (≈ 14 µM); MLC (Enterococcus sp. [10]): 50 µg/mL (≈ 112 µM); MLC (Salmonella typhimurium [11]): 100 µg/mL (≈ 224 µM); MLC (Morganella morganii [12]): 6.25 µg/mL (≈ 14 µM); growth inhibition (GI) (Enterococcus sp. [15]): Active; growth inhibition (GI) (Morganella morganii [16]): Active
 |  |  |  |  | CC1(C)S[C@@H]2[C@H](NC(=O)[C@H](N)c3ccccc3)C(=O)N2[C@H]1C(=O)O |  |  |  | growth inhibition (GI) (Enterococcus sp. [17]): Active
12.5 µg/mL (≈ 33.6 µM) | 100 µg/mL (≈ 269 µM) | 200 µg/mL (≈ 538 µM) | 100 µg/mL (≈ 269 µM) | 100 µg/mL (≈ 269 µM) | CCN1C(=O)C(Cc2ccccc2)(Cc2ccccc2)C(O)c2ccccc21 (centres undefined) | >200 µg/mL | >200 µg/mL | >200 µg/mL | 
> 100 µg/mL | 50 µg/mL (≈ 87.5 µM) | 50 µg/mL (≈ 87.5 µM) | 50 µg/mL (≈ 87.5 µM) | 50 µg/mL (≈ 87.5 µM) | O=C1N(Cc2ccc(Cl)cc2)c2ccc(Cl)cc2C(O)C1(Cc1ccc(Cl)cc1)Cc1ccc(Cl)cc1 (centres undefined) | 100 µg/mL (≈ 175 µM) | 100 µg/mL (≈ 175 µM) | >100 µg/mL | 

Source: ChEMBL document CHEMBL3259650, “Synthesis of symmetrically substituted 3,3-dibenzyl-4-hydroxy-3,4-dihydro-1H-quinolin-2-ones, as novel quinoline derivatives with antibacterial activity” (Eur J Med Chem, 2014)
